High-throughput results as filed in PubChem BioAssay.
PGC1a acetyl up: compounds raising PGC1a acetylation signal, primary screen, PGC1a modulator project, cell-based, U2OS, AlphaScreen, signal-increasing mode; AID 651723, 2012; overnight; 0.21% of 350,000 active; activation, % at 15.6 µM;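 active = every replicate reaching activation of at least 50%, whatever the mean replicate activation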;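 note: hits raise the AlphaScreen acetylation signal above neutral controls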
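Test system: U2OS cells expressing flag-PGC1a plus GCN5; Amount: 7000 U2OS cells per well; Compound: single test concentration per compound; Incubation: compound overnight at 37 °C, each detection step 1 h RT; Signal: AlphaScreen lysate read.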
* = called active by the depositor. Only a sample is shown.

SMILES	PGC1a acetyl up
OCCN(Cc1ccccc1)CC1CCCCC1	-57
CO[C@@H]1CN(C)C(=O)c2cc(NS(=O)(=O)c3ccc(Cl)cc3)ccc2OC[C@H](C)N(C)C[C@H]1C	-60
COc1ccc(S(=O)(=O)N[C@@H]2CC[C@H](CCNC(=O)c3ccccc3F)O[C@H]2CO)cc1	-43
O=c1[nH][nH]c(-c2ccccc2)c1C=Nc1ccccc1Cl	-41
Fc1ccc(CNC(=S)NCc2ccc(F)cc2)cc1	-87
Cc1cccc(-c2ccc(C3[C@@H]4CN(Cc5cccc(F)c5)C[C@H]3N4)cc2)c1 (stereo partly specified)	59*
CCN(C(=O)COC(=O)/C=C/c1cccc(Cl)c1)c1c(N)n(Cc2ccccc2)c(=O)[nH]c1=O	-42
Cc1nc2ccc(C(=O)Nc3ccccc3Cl)cc2s1	-49
CC(C)Cn1cnc2c(N)nc3ccccc3c21	-42
Cc1ccc(NC(=O)COC(=O)COc2ccc(Cl)cc2)c([N+](=O)[O-])c1	-40
COc1cc(CN2C[C@@H]3N[C@H](C2)C3c2ccc(-c3cccc(OC)c3)cc2)cc(OC)c1 (stereo partly specified)	69*
O=C(NC(=S)Nc1cc(Cl)ccc1O)c1cccc(Br)c1	-56
C[C@H]1CN([C@@H](C)CO)C(=O)c2cccc(NC(=O)c3nc4ccccc4s3)c2O[C@H]1CN(C)Cc1ccc(C(=O)Nc2ccccc2N)cc1	104*
Cc1cc(C)cc(OC(=O)CS(=O)c2ccc(C(F)(F)F)cc2[N+](=O)[O-])c1 (stereo unspecified)	64*
CC(C(=O)OCn1nnc2ccccc2c1=O)N1C(=O)c2ccccc2C1=O (stereo unspecified)	-48
Cc1ccc(S(=O)(=O)N[C@@H]2CC[C@@H](CCNC(=O)c3ccccc3F)O[C@H]2CO)cc1	-49
CCS(=O)(=O)N[C@H]1C=C[C@H](CC(=O)N2CCCCC2)O[C@H]1CO	-43
CCN1CCN(Cc2ccc(NC(=O)c3ccc(C)c(NC(=O)c4c[nH]c5cc(C(F)(F)F)ccc5c4=O)c3)cc2C(F)(F)F)CC1	-78
O=C(Nc1cccc(F)c1)N1CC(=O)N2[C@@H](CO)[C@@H](c3ccc(C#Cc4cccnc4)cc3)[C@@H]2C1	-41
Cc1ccc(S(=O)(=O)N/N=C/c2c[nH]c3ccccc23)cc1	-105
CC(C)(C)C(=O)NC(C(N)=O)=C(Cl)Cl	65*
COc1ccc(C(=O)Nc2cccc(S(C)(=O)=O)c2)cc1OC	-41
COc1ccc(/C=N/NC(=O)c2cccnc2)cc1CN1CCOCC1	-42
Cc1ccc(Cn2ccc(NC(=O)c3nn(C)cc3[N+](=O)[O-])n2)cc1	145*
C=CCNC(=O)CC1Nc2c3ccccc3nc(=S)n2C1=O (stereo unspecified)	-41
SMILES	PGC1a acetyl up
CC(C)(C)c1ccc2c(c1)OC(C(=O)N/N=C/c1ccc([N+](=O)[O-])o1)CO2 (stereo unspecified)	165*
CN(C)C(=O)C[C@@H]1CC[C@@H]2[C@H](COC[C@@H](O)CN2C(=O)C2CCOCC2)O1	-56
COCCNC(=O)/C(C#N)=C/C=C/c1ccccc1[N+](=O)[O-]	104*
CCOc1ccc(NS(=O)(=O)c2ccc3c(c2)oc(=O)n3C)cc1	-46
C[C@@H]1CN([C@@H](C)CO)C(=O)CCCn2cc(nn2)CO[C@H]1CN(C)C(=O)Cc1ccccc1	-56
O=C(Nc1ccc(F)cc1)N1C[C@@H]2N[C@H](C1)C2c1ccc(/C=C/c2ccccc2)cc1 (stereo partly specified)	59*
CCC(=O)Nc1nnc(SCCOC)s1	-3
COc1ccccc1CNS(=O)(=O)c1cc(C)ccc1OC	-43
COc1cc(/C=C/c2cccc[n+]2C)ccc1OCC(=O)Nc1ccccc1	-42
COC(=O)c1ccccc1N(C)S(=O)(=O)c1cc2c(cc1C)OCC(=O)N2	-44
COCC(=O)N1CC(=O)N2[C@@H](CO)[C@H](c3ccc(-c4ccncc4)cc3)[C@@H]2C1	-102
O=C(Nc1ccc(F)cc1)N1CC(=O)N2[C@@H](CO)[C@@H](c3ccc(-c4ccccc4)cc3)[C@@H]2C1	-61
Cc1cc(C(=O)Nc2cccc3c2O[C@H](CN(C)C(=O)Nc2ccc4c(c2)OCO4)[C@@H](C)CN([C@H](C)CO)C3=O)n(C)n1	-58
Cc1sc2ncnc(N3CCC(C(=O)NNC(=O)COc4ccc(Cl)cc4)CC3)c2c1C	-46
C=CCSc1nc2ccccc2n1C(=O)/C=C/c1cc(OC)c(OC)c(OC)c1	527*
CCNC(=O)NC(=O)COc1ccccc1C#N	-45
CSc1nc(SC)c2c3c(oc2n1)COC(C)(C)C3	58*
Cc1ccc(N2C(=O)c3ccccc3NC2C(C)Cc2ccc3c(c2)OCO3)cc1 (stereo unspecified)	-40
CC(=O)Cc1nsc(NC(=O)c2cccc(F)c2)n1	-44
CN1C2C=C3C(C#N)=C(N)C(C#N)(C#N)C(c4ccc(Br)cc4)C3C1CC2 (stereo unspecified)	-42
COc1cccc(CN2C[C@@H]3N[C@H](C2)C3c2ccc(-c3ccccc3F)cc2)c1 (stereo partly specified)	108*
Cc1cc(C)n(C/C=C/Cn2nc(C)cc2C)n1	-44
CCOc1ccccc1C(=O)NCCCCCC(=O)O	-42
COc1ccc(-n2c(=O)c3c4c(sc3n3c(=S)[nH]nc23)CCC4)cc1	234*
O=C(NCc1ccco1)c1ccc(Cn2c(=O)c3ccccc3n(Cc3ccc(Cl)cc3)c2=O)cc1	88*
SMILES	PGC1a acetyl up
CCn1c2ccccc2c2cc(/C=N/NC(=O)c3ccccc3)ccc21	-43
COc1ccccc1-c1ccc(C2[C@@H]3CN(Cc4cccc(F)c4)C[C@H]2N3)cc1 (stereo partly specified)	72*
C[C@@H]1CN([C@@H](C)CO)S(=O)(=O)c2ccc(-c3ccc(C#N)cc3)cc2O[C@H]1CN(C)C(=O)CN(C)C	-41
N#Cc1cc(Oc2cccc3cccnc23)c(-n2nnc3ccccc32)cc1C#N	139*
C[C@H]1CCC/C=C/[C@@H]2C[C@H](O)C[C@H]2[C@H](O)[C@H](S(=O)c2ccc(O)cc2)CC(=O)O1 (stereo partly specified)	-66
CCOc1ccc2c(c1)C(C)=CC(C)(C)N2S(=O)(=O)c1ccc(C)cc1	64*
O=C(NCc1cccc(Cl)c1)c1ccc(-n2ccnc2)c2ccoc12	52*
C=CC(=O)N1C/C(=C/c2ccccc2)C(=O)/C(=C\c2ccccc2)C1	-73
CC(=NNC(=S)N1CCC1)c1ccccn1	190*
Cn1nnnc1SC1CC(=O)N(c2ccccc2)C1=O (stereo unspecified)	-44
COc1cc(CN2[C@@H]3CNC[C@H]2C3c2ccc(-c3ccccc3)cc2)cc(OC)c1 (stereo partly specified)	52*
O=C(Nc1ccccc1Cl)c1ccc([N+](=O)[O-])o1	66*
O=C(c1cc([N+](=O)[O-])ccc1N1CCCC1)N1CCCC1	-52
C[C@H](NC(=O)C[C@H]1CC[C@@H](NC(=O)C2CC2)[C@H](CO)O1)c1ccccc1	-52
Fc1cccc(CN2C[C@@H]3N[C@H](C2)C3c2ccc(-c3ccccc3)cc2)c1 (stereo partly specified)	-97
COc1ccc(S(=O)(=O)N(C)C[C@@H]2Oc3ccc(NC(=O)CCN4CCOCC4)cc3C(=O)N([C@H](C)CO)C[C@H]2C)cc1	-50
CCn1c(Cl)c(C=O)s/c1=N\S(=O)(=O)c1ccccc1	-78
Cc1nonc1NC(=O)CSc1nc(C2CCCCC2)nc2ccccc12	-55
CC(C)C#Cc1ccc([C@@H]2[C@H](CO)N3C(=O)CN(C(=O)NC4CCCC4)C[C@@H]23)cc1	-107
COC(=O)c1[nH]c2ccc(F)cc2c1NS(=O)(=O)c1ccc(OC)cc1OC	-43
